Measured values from ChEMBL document CHEMBL1649109, “Antiparasitic activities and toxicities of individual enantiomers of the 8-aminoquinoline 8-[(4-amino-1-methylbutyl)amino]-6-methoxy-4-methyl-5-[3,4-dichlorophenoxy]quinoline succinate” (Antimicrob Agents Chemother, 2008).
Active and inactive are the calls of the source. The calls are words filed in the database; no cut-off is given here.

Assays:
Pneumocystis carinii [1] = experiment: Antimicrobial activity against Pneumocystis carinii infected BALB/c mouse at 2 mg/kg/day, po after 21 days administered 4 weeks postinfection by methenamine silver nitrate staining method; format: functional, organism-based
Canis familiaris [2] = experiment: Toxicity in Beagle dog assessed as increase in methemoglobin level at 5.3 mg/kg/day, po measured on day 5; format: organism-based, Canis lupus familiaris; parameters: route oral; conditions: in vivo
Method in brief: (§1)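 Male beagles aged 8–9 months (n = 2) received oral primaquine diphosphate as bulk drug in gelatin capsules on days 1–4 (0.0116 mmol/kg/day as base), dosed by day-1 body weight. Jugular or cephalic blood was drawn before dosing on days 1, 2 and 4, then on days 5, 7, 9, 11, 15, 18, 21, 25 and 29. Methemoglobin was measured by co-oximeter absorbance at four wavelengths.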

Canis familiaris [3] = experiment: Toxicity in Beagle dog assessed as methemoglobin level at 5.3 mg/kg/day, po after 2 weeks; format: organism-based, Canis lupus familiaris; parameters: route oral; conditions: in vivo, 336 h; method in brief: as §1
Pneumocystis carinii [4] = experiment: Antimicrobial activity against Pneumocystis carinii infected BALB/c mouse at 2 mg/kg/day, po after 21 days administered 4 weeks postinfection by Giemsa staining method; format: functional, organism-based
Leishmania donovani [5] = experiment: Antileishmanial activity against Leishmania donovani HU3 infected in mouse assessed as inhibition of parasite burden at 15 mg/kg/day, sc for 5 days administered 7 days post-infection measured 14 days post-infection; format: functional, organism-based
Method in brief: (§2)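 Mice infected intravenously with 1 × 10^7 L. donovani (MHOM/ET/67/HU3) amastigotes. Starting 7 days post-infection, sodium stibogluconate was given subcutaneously once daily for 5 days, with doses expressed as SbV. Mice were killed 14 days post-infection. Parasite burdens were counted on liver impression smears and compared with an untreated control group. ED50 was obtained by linear regression.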

Leishmania donovani [6] = experiment: Antileishmanial activity against Leishmania donovani HU3 infected in mouse assessed as inhibition of parasite burden administered subcutaneously once daily for 5 days after 7 days post-infection measured 14 days post-infection; format: functional, organism-based; method in brief: as §2
Leishmania donovani [7] = experiment: Antileishmanial activity against Leishmania donovani HU3 infected in mouse assessed as inhibition of parasite burden at 45 mg/kg/day, sc for 5 days administered 7 days post-infection measured 14 days post-infection; format: functional, organism-based; method in brief: as §2
Leishmania donovani [8] = experiment: Antileishmanial activity against Leishmania donovani HU3 infected in mouse assessed as inhibition of parasite burden at 5 mg/kg/day, sc for 5 days administered 7 days post-infection measured 14 days post-infection; format: functional, organism-based; method in brief: as §2
Leishmania donovani [9] = experiment: Antileishmanial activity against Leishmania donovani HU3 infected in mouse assessed as inhibition of parasites in liver at 5 mg/kg/day, po treated for 5 days administered 7 days postinfection measured after 14 days post-infection; format: functional
Method in brief: (§3)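 L. donovani HU3 amastigotes, 1 × 10^7 given IV to mice. From day 7 post-infection, dosed orally once daily for 5 days in 0.25% methylcellulose-10% ethanol; reference stibogluconate given SC. Mice killed at day 14 post-infection. Parasite burden counted on liver impression smears against untreated controls. ED50 from linear regression, with 95% confidence limits.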

Plasmodium berghei [10] = experiment: Antimalarial activity against Plasmodium berghei KBG-173 infected in Swiss(CD-1) mouse assessed as reduction in parasitemia at 4 mg/kg/day, po treated for 3 days measured on day 6; format: functional; parameters: scale not given: the % may be the effect or the level left
Method in brief: (§4)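 CD-1 mice, 5 weeks old, male or female, groups of five, infected with 5 × 10^4 P. berghei KBG-173 parasitized erythrocytes. Drug in 0.5% hydroxyethylcellulose/0.1% Tween 80, given orally once daily on days 3, 4 and 5 post-infection. Parasitemia from blood films on day +6. Read-out also includes increase in mean survival time over controls and survivors at day +34.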

Pneumocystis carinii [11] = experiment: Antimicrobial activity against Pneumocystis carinii infected BALB/c mouse at 0.25 mg/kg/day, po after 21 days administered 4 weeks postinfection by methenamine silver nitrate staining method; format: functional, organism-based
Method in brief: (§5)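 Female BALB/c mice, 6-8 weeks, immunosuppressed with dexamethasone […] in drinking water, then inoculated transtracheally with 10^6 P. carinii. From 4 weeks post-inoculation, drug given in drinking water for 3 weeks, 10 mice/group, intake monitored. Lung impression smears stained with Giemsa or methenamine silver, read blinded. Graded 0-5 on a log scale; group mean ± SE.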

Leishmania donovani [12] = experiment: Antileishmanial activity against Leishmania donovani HU3 infected in mouse; format: functional; method in brief: as §3
Plasmodium berghei [13] = experiment: Antimalarial activity Plasmodium berghei KBG-173 infected in Swiss(CD-1) mouse assessed as mean survival time at 2 mg/kg, po pretreated 2 days before infection; format: functional
Method in brief: (§6)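 CD-1 mice, 5 weeks old, male or female, groups of five, infected with 5 × 10^4 P. berghei KBG-173 parasitized erythrocytes. One 2 mg/kg oral dose given on a single day, from day −3 to +2 relative to inoculation. Controls untreated. Read-out is increase in mean survival time over controls and number alive at day +30.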

Pneumocystis carinii [14] = experiment: Antimicrobial activity against Pneumocystis carinii infected BALB/c mouse at 1 mg/kg/day, po after 21 days administered 4 weeks postinfection by methenamine silver nitrate staining method; format: functional, organism-based; method in brief: as §5
Pneumocystis carinii [15] = experiment: Antimicrobial activity against Pneumocystis carinii infected BALB/c mouse at 1 mg/kg/day, po after 21 days administered 4 weeks postinfection by Giemsa staining method; format: functional, organism-based; method in brief: as §5
Canis familiaris [16] = experiment: Toxicity in Beagle dog assessed as increase in methemoglobin level at 0.64 mg/kg/day, po; format: organism-based, Canis lupus familiaris; parameters: route oral; conditions: in vivo
Method in brief: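 Beagle dogs, one male and one female per enantiomer, given 0.64 mg/kg/day (0.5 mg/kg base) orally for 4 days. After a 5-week washout the same dogs received 1.91 mg/kg/day for 4 days. Methemoglobin sampled from days −6 to 36. Each dog's values are mean of duplicate determinations.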

Pneumocystis carinii [17] = experiment: Antimicrobial activity against Pneumocystis carinii infected BALB/c mouse at 5 mg/kg/day, po after 21 days administered 4 weeks postinfection by methenamine silver nitrate staining method; format: functional, organism-based; method in brief: as §5
Pneumocystis carinii [18] = experiment: Antimicrobial activity against Pneumocystis carinii infected BALB/c mouse at 0.5 mg/kg/day, po after 21 days administered 4 weeks postinfection by Giemsa staining method; format: functional, organism-based; method in brief: as §5
Pneumocystis carinii [19] = experiment: Antimicrobial activity against Pneumocystis carinii infected BALB/c mouse at 0.25 mg/kg/day, po after 21 days administered 4 weeks postinfection by Giemsa staining method; format: functional, organism-based; method in brief: as §5
Leishmania donovani [20] = experiment: Antileishmanial activity against Leishmania donovani HU3 infected in mouse assessed as inhibition of parasites in liver at 10 mg/kg/day, po treated for 5 days administered 7 days postinfection measured after 14 days post-infection; format: functional; method in brief: as §3
Plasmodium berghei [21] = experiment: Antimalarial activity Plasmodium berghei KBG-173 infected in Swiss(CD-1) mouse assessed as survival at 2 mg/kg, po treated at day of infection measured on day 30; format: functional, organism-based; parameters: dose 2 mg/kg; method in brief: as §6
Plasmodium berghei [22] = experiment: Antimalarial activity against Plasmodium berghei KBG-173 infected in Swiss(CD-1) mouse assessed as mean survival time at 1 mg/kg/day, po treated for 3 days; format: functional; method in brief: as §4
Plasmodium berghei [23] = experiment: Antimalarial activity against Plasmodium berghei KBG-173 infected in Swiss(CD-1) mouse assessed as mean survival time at 0.25 mg/kg/day, po treated for 3 days; format: functional; method in brief: as §4
Plasmodium berghei [24] = experiment: Antimalarial activity against Plasmodium berghei KBG-173 infected in Swiss(CD-1) mouse assessed as parasitemia at 0.25 mg/kg/day, po treated for 3 days measured on day 6
Leishmania donovani [25] = experiment: Antileishmanial activity against Leishmania donovani HU3 infected in mouse assessed as inhibition of parasites in liver at 0.4 mg/kg/day, po treated for 5 days administered 7 days postinfection measured after 14 days post-infection; format: functional; method in brief: as §3
Plasmodium berghei [26] = experiment: Antimalarial activity against Plasmodium berghei KBG-173 infected in Swiss(CD-1) mouse assessed as parasitemia at 1 mg/kg/day, po treated for 3 days measured on day 6
Leishmania donovani [27] = experiment: Antileishmanial activity against Leishmania donovani HU3 infected in mouse assessed as inhibition of parasites in liver at 100 mg/kg/day, po treated for 5 days administered 7 days postinfection measured after 14 days; format: functional; method in brief: as §3
Plasmodium berghei [28] = experiment: Antimalarial activity Plasmodium berghei KBG-173 infected in Swiss(CD-1) mouse assessed as mean survival time at 2 mg/kg, po pretreated 3 days before infection; format: functional; method in brief: as §6
Plasmodium berghei [29] = experiment: Antimalarial activity Plasmodium berghei KBG-173 infected in Swiss(CD-1) mouse assessed as survival at 2 mg/kg, po treated 2 day postinfection measured on day 30; format: functional, organism-based; parameters: dose 2 mg/kg; method in brief: as §6
Plasmodium berghei [30] = experiment: Antimalarial activity Plasmodium berghei KBG-173 infected in Swiss(CD-1) mouse assessed as survival at 2 mg/kg, po pretreated 1 day before infection measured on day 30; format: functional, organism-based; parameters: dose 2 mg/kg; method in brief: as §6
Pneumocystis carinii [31] = experiment: Antimicrobial activity against Pneumocystis carinii infected BALB/c mouse at 0.5 mg/kg/day, po after 21 days administered 4 weeks postinfection by methenamine silver nitrate staining method; format: functional, organism-based; method in brief: as §5
Plasmodium berghei [32] = experiment: Antimalarial activity Plasmodium berghei KBG-173 infected in Swiss(CD-1) mouse assessed as survival at 2 mg/kg, po treated 1 day postinfection measured on day 30; format: functional, organism-based; parameters: dose 2 mg/kg; method in brief: as §6
Plasmodium berghei [33] = experiment: Antimalarial activity against Plasmodium berghei KBG-173 infected in Swiss(CD-1) mouse assessed as survival at 4 mg/kg/day, po treated for 3 days measured on day 34; format: functional, organism-based; method in brief: as §4
Pneumocystis carinii [34] = experiment: Antimicrobial activity against Pneumocystis carinii infected BALB/c mouse at 5 mg/kg/day, po after 21 days administered 4 weeks postinfection by Giemsa staining method; format: functional, organism-based; method in brief: as §5
Pneumocystis carinii [35] = experiment: Antimicrobial activity against Pneumocystis carinii infected BALB/c mouse at 0.1 mg/kg/day, po after 21 days administered 4 weeks postinfection by Giemsa staining method; format: functional, organism-based

COc1cc(NC(C)CCCN)c2ncccc2c1 (configuration not stated) [PRIMAQUINE]
Activity (Pneumocystis carinii [1]): inactive | Activity (Canis familiaris [2]): Toxic | Activity (Canis familiaris [3]): Non-toxic | Activity (Pneumocystis carinii [4]): inactive

Sodium stibogluconate
inhibition (Leishmania donovani [5]): 59.4% | ED50 (Leishmania donovani [6]): 27.7 mg/kg | ED90 (Leishmania donovani [6]): > 45 mg/kg | inhibition (Leishmania donovani [7]): 99.3% | inhibition (Leishmania donovani [8]): 13.8%

COc1cc(N[C@H](C)CCCN)c2nccc(C)c2c1Oc1ccc(Cl)c(Cl)c1.O=C(O)CCC(=O)O
inhibition in vivo at 5 mg/kg/day (Leishmania donovani [9]): 98% | Activity (Plasmodium berghei [10]): 0% | Activity (Pneumocystis carinii [11]): Active | ED90 (Leishmania donovani [12]): 3.61 mg/kg | ED50 (Leishmania donovani [12]; Leishmania donovani, HU3): 1.28 mg/kg | MST (Plasmodium berghei [13]): 8.4 days | Activity (Pneumocystis carinii [14]): Active | Activity (Pneumocystis carinii [15]): Active | Activity (Canis familiaris [16]): Toxic | Activity (Pneumocystis carinii [17]): Active | Activity (Pneumocystis carinii [18]): Active | Activity (Pneumocystis carinii [19]): Active | inhibition in vivo at 10 mg/kg/day (Leishmania donovani [20]): 99.3% | Activity (Plasmodium berghei [21]): inactive | MST (Plasmodium berghei [22]): 20.5 days | MST (Plasmodium berghei [23]): 11.6 days | Activity (Plasmodium berghei [24]): 0.2% | inhibition in vivo at 0.4 mg/kg/day (Leishmania donovani [25]): 61.5% | Activity (Plasmodium berghei [26]): 0% | inhibition in vivo at 100 mg/kg/day (Leishmania donovani [27]): 99.8% | MST (Plasmodium berghei [28]): 4.6 days | Activity (Plasmodium berghei [29]): inactive | Activity (Plasmodium berghei [30]): inactive | Activity (Pneumocystis carinii [31]): Active | Activity (Plasmodium berghei [32]): inactive | Activity (Plasmodium berghei [33]): inactive | Activity (Pneumocystis carinii [34]): Active | Activity (Pneumocystis carinii [35]): Active
